Paper PMC4263960 (Pediatric blood & cancer, 2013)

Experiments:
TC-71 cell line = test: DIMSCAN in vitro cytotoxicity testing, TC-71; format: cell-based
Method in brief: (§1)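 Test compound incubated with cells of a 24-line pediatric cancer panel for 96 h at 0.1 nM to 1 μM, then assessed by DIMSCAN. Relative IC50 (rIC50) derived per line. Panel comparison value is the panel rIC50 divided by the rIC50 of each cell line.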

NB-1643 cell line = test: DIMSCAN in vitro cytotoxicity testing, NB-1643; format: cell-based
Method in brief: as §1

CHLA-90 cell line = test: DIMSCAN in vitro cytotoxicity testing, CHLA-90; format: cell-based
Method in brief: as §1

Karpas-299 cell line = test: DIMSCAN in vitro cytotoxicity testing, Karpas-299; format: cell-based
Method in brief: as §1

CHLA258 Ewing xenograft = test: PPTP in vivo xenograft testing, CHLA258; set-up: species or system mice
[1] = tested on: OS-33 osteosarcoma xenograft; test: PPTP in vivo xenograft testing, OS-33; set-up: species or system mice
[2] = tested on: ALL-2 ALL B-precursor xenograft; test: PPTP in vivo xenograft testing, ALL-2; set-up: species or system mice
[3] = tested on: ALL-17 ALL B-precursor xenograft; test: PPTP in vivo xenograft testing, ALL-17; set-up: species or system mice
[4] = cited from earlier work
[5] = 1 mg/kg IP Q4Dx3 repeated at Day 21
[6] = 1.5 mg/kg IP Q4Dx3 repeated at Day 21

C=C1C[C@@H]2CC[C@@]34C[C@H]5O[C@H]6[C@@H](O3)[C@H]3O[C@H](CC[C@@H]3O[C@H]6[C@H]5O4)CC(=O)C[C@@H]3[C@@H](OC)[C@@H](C[C@H](O)CN)O[C@H]3C[C@H]3O[C@@H](CC[C@@H]1O2)C[C@@H](C)C3=C [Eribulin]
Panel rIC50/Line rIC50 (TC-71 cell line; TC-71): 2.45 | Relative in/out% (TC-71 cell line; TC-71): −99% | Ymin % (observed) (TC-71 cell line; TC-71): 0.01% | IC50 (TC-71 cell line; TC-71, 96 h, read-out: rIC50): 0.11 nM | Panel rIC50/Line rIC50 (NB-1643 cell line; NB-1643): 0.57 | Relative in/out% (NB-1643 cell line; NB-1643): −97% | Ymin % (observed) (NB-1643 cell line; NB-1643): 0.53% | IC50 (NB-1643 cell line; NB-1643, 96 h, read-out: rIC50): 0.47 nM | IC50 (CHLA-90 cell line; 96 h, read-out: rIC50): 1.77 nM | Panel rIC50/Line rIC50 (CHLA-90 cell line; CHLA-90): 0.15 | Relative in/out% (CHLA-90 cell line; CHLA-90): −67% | Ymin % (observed) (CHLA-90 cell line; CHLA-90): 9.26% | IC50 (Karpas-299 cell line; Homo sapiens, KARPAS-299, 96 h, read-out: rIC50): < 0.1 nM | Panel rIC50/Line rIC50 (Karpas-299 cell line; Karpas-299): >2.74 | Relative in/out% (Karpas-299 cell line; Karpas-299): −100% | Ymin % (observed) (Karpas-299 cell line; Karpas-299): 0.03% | EFS activity (CHLA258 Ewing xenograft; 1 mg/kg IP): High (High activity requires: (a) an EFS T/C >2; (b) a significant difference in EFS distributions, and (c) a net reduction in median tumor volume for animals in the treated group at the end of treatment as compared to at treatment initiation) | Response activity (CHLA258 Ewing xenograft; 1 mg/kg IP): High (A high level of activity is indicated by a score of 6 or more) | T/C volume activity (CHLA258 Ewing xenograft; 1 mg/kg IP): High (High activity = T/C ≤0.15) | EFS T/C (CHLA258 Ewing xenograft; [5]): >4.2 | Median final RTV (CD45%) (CHLA258 Ewing xenograft; [5]): 0.0 | Tumor volume T/C (CHLA258 Ewing xenograft; 1 mg/kg IP, Day 21 or earlier): 0.01 | EFS activity ([1]; 1 mg/kg IP): High (High activity requires: (a) an EFS T/C >2; (b) a significant difference in EFS distributions, and (c) a net reduction in median tumor volume for animals in the treated group at the end of treatment as compared to at treatment initiation) | Response activity ([1]; 1 mg/kg IP): High (A high level of activity is indicated by a score of 6 or more) | T/C volume activity ([1]; 1 mg/kg IP): Int (Intermediate activity = T/C ≤0.45 but >0.15) | EFS T/C [1, 5]: >2.7 | Median final RTV (CD45%) [1, 5]: 0.2 | Tumor volume T/C ([1]; 1 mg/kg IP, Day 21 or earlier): 0.24 | EFS activity ([2]; 1.5 mg/kg IP): High (High activity requires: (a) an EFS T/C >2; (b) a significant difference in EFS distributions, and (c) a net reduction in median tumor volume for animals in the treated group at the end of treatment as compared to at treatment initiation) | Response activity ([2]; 1.5 mg/kg IP): High (A high level of activity is indicated by a score of 6 or more) | EFS T/C [2, 6]: >2.8 | Median final RTV (CD45%) ([2]; CD45%, 1.5 mg/kg IP): 0.0% | EFS activity ([3]; 1.5 mg/kg IP): High (High activity requires: (a) an EFS T/C >2; (b) a significant difference in EFS distributions, and (c) a net reduction in median tumor volume for animals in the treated group at the end of treatment as compared to at treatment initiation) | Response activity ([3]; 1.5 mg/kg IP): High (A high level of activity is indicated by a score of 6 or more) | EFS T/C [3, 6]: >5.3 | Median final RTV (CD45%) ([3]; CD45%, 1.5 mg/kg IP): 0.0% | systemic exposure (AUC) ([4]; humans, 1.4 mg/m^2 dose): approximately 790 ng hour/ml | serum half-life ([4]; patients): 37.8 h
